Legend:
Mus musculus [1] = test: Teratogenicity in SWV/Fnn mouse assessed as live fetuses at 141 mg/kg, ip on day 8.5 of gestation (reference value: 93.7 %); format: toxicity, organism-based; set-up: dose 141 mg/kg, route intraperitoneal; conditions: in vivo
[2] = Tmax in rat at 60 mg/kg, ip; format: ADME, organism-based; set-up: dose 60 mg/kg, route intraperitoneal; conditions: in vivo
Method in brief: (§1)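 Naive rats got a single ip dose of 60 mg/kg, formulated in multisol (propylene glycol:alcohol:water for injection, 5:1:4). Plasma concentration–time profiles were followed, and PK parameters (t1/2, CL/F, Vz/F, AUC, Cmax, tmax, MRT) were derived from them.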

[3] = Mean residence time in rat at 60 mg/kg, ip; format: ADME, organism-based; set-up: dose 60 mg/kg, route intraperitoneal; conditions: in vivo; method in brief: as §1
[4] = Terminal half life in rat at 60 mg/kg, ip; format: ADME, organism-based; set-up: dose 60 mg/kg, route intraperitoneal; conditions: in vivo, read-out: beta t1/2 (converted); method in brief: as §1
Mus musculus [5] = test: Teratogenicity in SWV/Fnn mouse assessed as fetuses with neural tube defects at 141 mg/kg, ip on day 8.5 of gestation relative to vehicle-treated control; format: toxicity, organism-based; set-up: dose 141 mg/kg, route intraperitoneal; conditions: in vivo
Mus musculus [6] = test: Teratogenicity in SWV/Fnn mouse assessed as resorption at 141 mg/kg, ip on day 8.5 of gestation (reference value: 6.3 %); format: toxicity, organism-based; set-up: dose 141 mg/kg, route intraperitoneal; conditions: in vivo
[7] = AUC in rat at 60 mg/kg, ip; format: ADME, organism-based; set-up: dose 60 mg/kg, route intraperitoneal; conditions: plasma; method in brief: as §1
Hippocampus [8] = test: Protection against kainic acid-induced spontaneous electrographic seizures in combined medial entorhinal cortex hippocampal brain slices of albino Sprague-Dawley rat assessed as burst duration at 100 uM after 1 week relative to control; format: functional
Method in brief: (§2)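 Rat brain slices showing spontaneous bursting were exposed to 100 μM compound. Burst rate and burst duration were expressed as % of control ± SEM.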

[9] = Neurotoxicity in ip dosed albino CF1 mouse assessed as minimal motor impairment after 0.25 to 0.5 hrs; format: toxicity, organism-based; conditions: in vivo
Method in brief: (§3)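 Each test was run at the previously determined time to peak effect: 0.25–0.5 h after ip dosing, or 0.5–1 h after oral dosing. Groups of 4–8 animals received various doses until at least two points fell between 0% and 100% protection or minimal toxicity.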

Rattus norvegicus [10] = test: Anticonvulsant activity in po dosed albino Sprague-Dawley rat assessed as protection against maximal electroshock-induced seizures after 0.5 to 1 hr; format: functional; method in brief: as §3
Mus musculus [11] = test: Teratogenicity in SWV/Fnn mouse assessed as normal fetuses at 141 mg/kg, ip on day 8.5 of gestation (reference value: 100 %); format: toxicity, organism-based; set-up: dose 141 mg/kg, route intraperitoneal; conditions: in vivo
Rattus norvegicus [12] = test: Anticonvulsant activity in ip dosed albino Sprague-Dawley rat assessed as protection against pilocarpine-induced behavioral seizures administered 30 mins post seizure measured after 0.25 to 0.5 hrs; format: functional
Method in brief: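 Status epilepticus was induced in rats with lithium–pilocarpine. Compound was given ip 30 min after the first observed stage 3 or greater motor seizure. The read-out was prevention of further convulsive seizures across various doses in groups of 4–8 rats.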

Hippocampus [13] = test: Protection against kainic acid-induced spontaneous electrographic seizures in combined medial entorhinal cortex hippocampal brain slices of albino Sprague-Dawley rat assessed as burst rate at 100 uM after 1 week relative to control; format: functional; method in brief: as §2
Mus musculus [14] = test: Anticonvulsant activity in ip dosed albino CF1 mouse assessed as protection against 44 mA-current- for 3 secs induced seizures after 0.25 to 0.5 hrs by 6Hz psychomotor seizure test; format: functional; method in brief: as §3
Mus musculus [15] = test: Teratogenicity in SWV/Fnn mouse assessed as fetuses with neural tube defects at 283 mg/kg, ip on day 8.5 of gestation relative to vehicle-treated control; format: toxicity, organism-based; set-up: dose 283 mg/kg, route intraperitoneal; conditions: in vivo
[16] = Cmax in rat at 60 mg/kg, ip; format: ADME, organism-based; set-up: dose 60 mg/kg, route intraperitoneal; conditions: in vivo; method in brief: as §1
Rattus norvegicus [17] = test: Anticonvulsant activity in ip dosed albino Sprague-Dawley rat assessed as protection against subcutaneous metrazol-induced seizures after 0.25 to 0.5 hrs; format: functional; method in brief: as §3
Mus musculus [18] = test: Teratogenicity in SWV/Fnn mouse assessed as resorption at 283 mg/kg, ip on day 8.5 of gestation (reference value: 6.3 %); format: toxicity, organism-based; set-up: dose 283 mg/kg, route intraperitoneal; conditions: in vivo
Mus musculus [19] = test: Teratogenicity in SWV/Fnn mouse assessed as normal fetuses at 283 mg/kg, ip on day 8.5 of gestation (reference value: 100 %); format: toxicity, organism-based; set-up: dose 283 mg/kg, route intraperitoneal; conditions: in vivo
[20] = Apparent volume of distribution […] in rat at 60 mg/kg, ip; format: ADME, organism-based; set-up: dose 60 mg/kg, route intraperitoneal; conditions: in vivo, read-out: Vz/F; method in brief: as §1
[21] = Apparent clearance in rat at 60 mg/kg, ip; format: ADME, organism-based; set-up: dose 60 mg/kg, route intraperitoneal; conditions: in vivo; method in brief: as §1
[22] = Neurotoxicity in ip dosed albino Sprague-Dawley rat assessed as minimal motor impairment after 0.25 to 0.5 hrs; format: toxicity, organism-based; conditions: in vivo; method in brief: as §3
Mus musculus [23] = test: Anticonvulsant activity in ip dosed albino CF1 mouse assessed as protection against maximal electroshock-induced seizures after 0.25 to 0.5 hrs; format: functional; method in brief: as §3
Mus musculus [24] = test: Anticonvulsant activity in ip dosed albino CF1 mouse assessed as protection against subcutaneous metrazol-induced seizures after 0.25 to 0.5 hrs; format: functional; conditions: albino CF1, 0.5 h; method in brief: as §3
[25] = Neurotoxicity in po dosed albino Sprague-Dawley rat assessed as minimal motor impairment after 0.5 to 1 hr; format: toxicity, organism-based; conditions: in vivo; method in brief: as §3
Mus musculus [26] = test: Anticonvulsant activity in ip dosed albino CF1 mouse assessed as protection against 32 mA-current- for 3 secs induced seizures after 0.25 to 0.5 hrs by 6Hz psychomotor seizure test; format: functional; method in brief: as §3
Mus musculus [27] = test: Teratogenicity in SWV/Fnn mouse assessed as live fetuses at 283 mg/kg, ip on day 8.5 of gestation (reference value: 93.7 %); format: toxicity, organism-based; set-up: dose 283 mg/kg, route intraperitoneal; conditions: in vivo
Mus musculus [28] = test: Teratogenicity in SWV/Fnn mouse assessed as fetuses with neural tube defects at 181 mg/kg, ip on day 8.5 of gestation relative to vehicle-treated control; format: toxicity, organism-based; set-up: dose 181 mg/kg, route intraperitoneal; conditions: in vivo
Mus musculus [29] = test: Teratogenicity in SWV/Fnn mouse assessed as live fetuses at 181 mg/kg, ip on day 8.5 of gestation (reference value: 93.7 %); format: toxicity, organism-based; set-up: dose 181 mg/kg, route intraperitoneal; conditions: in vivo
Mus musculus [30] = test: Teratogenicity in SWV/Fnn mouse assessed as normal fetuses at 181 mg/kg, ip on day 8.5 of gestation (reference value: 100 %); format: toxicity, organism-based; set-up: dose 181 mg/kg, route intraperitoneal; conditions: in vivo
Mus musculus [31] = test: Teratogenicity in SWV/Fnn mouse assessed as resorption at 181 mg/kg, ip on day 8.5 of gestation (reference value: 6.3 %); format: toxicity, organism-based; set-up: dose 181 mg/kg, route intraperitoneal; conditions: in vivo
Mus musculus [32] = test: Teratogenicity in SWV/Fnn mouse assessed as normal fetuses at 301 mg/kg, ip on day 8.5 of gestation (reference value: 100 %); format: toxicity, organism-based; set-up: dose 301 mg/kg, route intraperitoneal; conditions: in vivo
Mus musculus [33] = test: Teratogenicity in SWV/Fnn mouse assessed as resorption at 301 mg/kg, ip on day 8.5 of gestation (reference value: 6.3 %); format: toxicity, organism-based; set-up: dose 301 mg/kg, route intraperitoneal; conditions: in vivo

## CCC[C@@H](C(N)=O)[C@@H](C)CC [(2R,3S)-SEC-BUTYLPROPYLACETAMIDE]
Mus musculus [1]
  Activity: 91.6%
[2]
  Tmax: 60 min
[3]
  MRT: 2.2 h
[4]
  half-life: 78 min
Mus musculus [5]
  Activity: 0%
Mus musculus [6]
  Activity: 8.4%
[7]
  AUC: 15200 ng·h/mL
Hippocampus [8]
  Activity: 78%
[9]
  TD50: 67 mg/kg
Rattus norvegicus [10]
  ED50: 72 mg/kg
Mus musculus [11]
  Activity: 100%
Rattus norvegicus [12]
  ED50: 135 mg/kg
Hippocampus [13]
  Activity: 97%
Mus musculus [14]
  ED50: 51 mg/kg
Mus musculus [15]
  Activity: 0%
[16]
  Cmax: 5300 ng/mL
Rattus norvegicus [17]
  ED50: 15 mg/kg
Mus musculus [18]
  Activity: 6.5%
Mus musculus [19]
  Activity: 100%
[20]
  Vd/F: 7.2 L/kg
[21]
  CL/F: 65 mL/min/kg
[22]
  TD50: 41 mg/kg
Mus musculus [23]
  ED50: 95 mg/kg
Mus musculus [24]
  ED50: 93 mg/kg
[25]
  TD50: 79 mg/kg
Mus musculus [26]
  ED50: 29 mg/kg
Mus musculus [27]
  Activity: 93.5%

## CCC[C@H](C(N)=O)[C@H](C)CC [(2S,3R)-SEC-BUTYLPROPYLACETAMIDE]
Mus musculus [1]
  Activity: 92.6%
[2]
  Tmax: 30 min
[3]
  MRT: 1.5 h
[4]
  half-life: 57 min
Mus musculus [5]
  Activity: 0%
Mus musculus [6]
  Activity: 7.4%
[7]
  AUC: 12600 ng·h/mL
Hippocampus [8]
  Activity: 90%
[9]
  TD50: > 75 mg/kg
Rattus norvegicus [10]
  ED50: 106 mg/kg
Mus musculus [11]
  Activity: 100%
Rattus norvegicus [12]
  ED50: > 130 mg/kg
Hippocampus [13]
  Activity: 91%
Mus musculus [14]
  ED50: < 100 mg/kg
Mus musculus [15]
  Activity: 0%
[16]
  Cmax: 8000 ng/mL
Mus musculus [18]
  Activity: 9.4%
Mus musculus [19]
  Activity: 100%
[20]
  Vd/F: 6.3 L/kg
[21]
  CL/F: 76.7 mL/min/kg
[25]
  TD50: 105 mg/kg
Mus musculus [26]
  ED50: 27 mg/kg
Mus musculus [27]
  Activity: 90.6%

## CCCC(CCC)C(=O)[O-].[Na+] [VALPROATE SODIUM]
Mus musculus [28]
  Activity: 0%
Mus musculus [29]
  Activity: 92.3%
Mus musculus [30]
  Activity: 100%
Mus musculus [31]
  Activity: 7.7%
Mus musculus [32]
  Activity: 99%
Mus musculus [33]
  Activity: 13.6%
